Data on eight compounds can be found in ChEMBL document CHEMBL1138520, “Molecular and conformational determinants of pituitary adenylate cyclase-activating polypeptide (PACAP) for activation of the PAC1 receptor” (J Med Chem, 2009).

Where a SMILES comes first, the peptide text is derived from it.

The term EC50 denotes the concentration needed to bring the measured effect to its halfway point. As usually defined, the Emax is the maximal effect, on the per cent scale that the assay sets. Usually IC50 stands for the concentration needed to halve the response being measured.

For assay [1], the target named is T1, Pituitary adenylate cyclase-activating polypeptide type I receptor (Homo sapiens, UniProt P41586). Briefly: Agonist activity at human recombinant PAC1 receptor expressed in CHO cells assessed as PACAP38-induced calcium mobilization by FLIPR assay. Type of assay: functional, cell-based. The gist of the method: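 CHO cells stably expressing recombinant human PAC1, plated 24 h before assay, loaded with fluo-4 AM for 60 min at 37 °C in the dark, then rinsed into HBSS for 15 min at 37 °C. EC50 and efficacy came from nonlinear regression; 4-10 independent assays in duplicate.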
On the technique in general: Calcium assays in cells follow changes in intracellular calcium, usually with a dye or a luminescent sensor.
Target sequence in this assay (P41586 whole entry): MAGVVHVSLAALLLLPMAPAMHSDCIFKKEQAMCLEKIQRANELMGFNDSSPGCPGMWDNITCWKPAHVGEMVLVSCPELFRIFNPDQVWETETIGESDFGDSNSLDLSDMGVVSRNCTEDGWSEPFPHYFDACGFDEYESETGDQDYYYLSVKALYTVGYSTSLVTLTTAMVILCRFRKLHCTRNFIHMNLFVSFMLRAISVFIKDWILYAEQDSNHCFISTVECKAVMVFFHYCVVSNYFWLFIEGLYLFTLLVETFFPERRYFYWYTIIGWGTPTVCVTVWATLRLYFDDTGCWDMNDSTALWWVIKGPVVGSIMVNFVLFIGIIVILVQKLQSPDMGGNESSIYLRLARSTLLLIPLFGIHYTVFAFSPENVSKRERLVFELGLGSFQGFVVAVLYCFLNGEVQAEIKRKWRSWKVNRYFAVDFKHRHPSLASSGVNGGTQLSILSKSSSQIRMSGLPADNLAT

In assay [2] the target is T1, Pituitary adenylate cyclase-activating polypeptide type I receptor. Put plainly: Agonist activity at human recombinant PAC1 receptor expressed in CHO cells assessed as PACAP38-induced calcium mobilization by FLIPR assay relative to PACAP38. The format is functional, cell-based. The method, boiled down:
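CHO cells stably expressing recombinant human PAC1, plated 24 h before assay, loaded with fluo-4 AM for 60 min at 37 °C in the dark, then rinsed into HBSS for 15 min at 37 °C. Peptide was added 18 s into a 150 s read (ex 480/em 525 nm), at final concentrations of 1 × 10-12 to 1 × 10^-5 M. Response was normalised to 1 × 10^-5 M PACAP38 on each plate. EC50 and efficacy came from nonlinear regression; 4-10 independent assays in duplicate.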
Target sequence in this assay (P41586 21-468 limits assumed): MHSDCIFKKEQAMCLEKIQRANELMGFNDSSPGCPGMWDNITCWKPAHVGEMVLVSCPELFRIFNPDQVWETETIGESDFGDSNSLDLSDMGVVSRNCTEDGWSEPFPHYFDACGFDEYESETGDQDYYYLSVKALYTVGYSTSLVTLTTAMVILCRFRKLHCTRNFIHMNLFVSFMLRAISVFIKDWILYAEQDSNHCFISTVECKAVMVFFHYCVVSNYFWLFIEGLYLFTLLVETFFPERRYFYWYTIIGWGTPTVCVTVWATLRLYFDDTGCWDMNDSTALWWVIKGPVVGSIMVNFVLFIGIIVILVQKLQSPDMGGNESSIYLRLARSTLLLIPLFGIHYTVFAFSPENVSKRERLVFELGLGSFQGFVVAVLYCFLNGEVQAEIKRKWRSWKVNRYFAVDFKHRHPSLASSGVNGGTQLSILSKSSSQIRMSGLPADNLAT

Assay [3] has the same target. Briefly: Displacement of [125I]Ac-PACAP27 from human recombinant PAC1 receptor expressed in CHO cells by gamma- counter. Type of assay: cell-based. In general terms: Loss of bound radioactivity is the signal in a displacement assay; it reports binding, not function.
Target sequence in this assay (P41586 whole entry): as the sequence (P41586 whole entry) above

Turning to `CC[C@H](C)[C@H](NC(=O)CNC(=O)[C@H](CC(N)=O)NC(=O)[C@H](CO)NC(=O)[C@@H](N)Cc1cnc[nH]1)C(=O)N[C@@H](Cc1ccccc1)C(=O)N[C@H](C(=O)N[C@@H](CC(=O)O)C(=O)N[C@@H](CO)C(=O)N[C@@H](Cc1ccc(O)cc1)C(=O)N[C@@H](CO)C(=O)N[C@@H](CCCNC(=N)N)C(=O)N[C@@H](Cc1ccc(O)cc1)C(=O)N[C@@H](CCCNC(=N)N)C(=O)N[C@@H](CCCCN)C(=O)N[C@@H](CCC(N)=O)C(=O)N[C@@H](CCSC)C(=O)N[C@@H](C)C(=O)N[C@H](C(=O)N[C@@H](CCCCN)C(=O)N[C@@H](CCCCN)C(=O)N[C@@H](Cc1ccc(O)cc1)C(=O)N[C@@H](CC(C)C)C(=O)N[C@@H](C)C(=O)N[C@@H](C)C(=O)N[C@H](C(=O)N[C@@H](CC(C)C)C(=O)NCC(=O)N[C@@H](CCCCN)C(=O)N[C@@H](CCCNC(=N)N)C(=O)N[C@@H](Cc1ccc(O)cc1)C(=O)N[C@@H](CCCCN)C(=O)N[C@@H](CCC(N)=O)C(=O)N[C@@H](CCCNC(=N)N)C(=O)N[C@H](C(=O)N[C@@H](CCCCN)C(=O)N[C@@H](CC(N)=O)C(=O)N[C@@H](CCCCN)C(N)=O)C(C)C)C(C)C)C(C)C)[C@@H](C)O` (H-HSNGIFTDSYSRYRKQMAVKKYLAAVLGKRYKQRVKNK-NH2), in assay [1], the EC50 was 52.2 nM. Besides, the Emax in assay [2] was determined as 22.1%. Also, the IC50 in assay [3] stood at 9.2 nM.

In the case of `CC[C@H](C)[C@H](NC(=O)CNC(=O)[C@H](CC(=O)O)NC(=O)[C@@H](CO)NC(=O)[C@@H](N)Cc1cnc[nH]1)C(=O)N[C@@H](Cc1ccccc1)C(=O)N[C@H](C(=O)N[C@@H](CC(=O)O)C(=O)N[C@@H](CO)C(=O)N[C@@H](Cc1ccc(O)cc1)C(=O)N[C@@H](CO)C(=O)N[C@@H](CCCNC(=N)N)C(=O)N[C@@H](Cc1ccc(O)cc1)C(=O)N[C@@H](CCCNC(=N)N)C(=O)N[C@@H](CCCCN)C(=O)N[C@@H](CCC(N)=O)C(=O)N[C@@H](CCSC)C(=O)N[C@@H](C)C(=O)N[C@H](C(=O)N[C@@H](CCCCN)C(=O)N[C@@H](CCCCN)C(=O)N[C@@H](Cc1ccc(O)cc1)C(=O)N[C@@H](CC(C)C)C(=O)N[C@@H](C)C(=O)N[C@@H](C)C(=O)N[C@H](C(=O)N[C@@H](CC(C)C)C(=O)NCC(=O)N[C@@H](CCCCN)C(=O)N[C@@H](CCCNC(=N)N)C(=O)N[C@@H](Cc1ccc(O)cc1)C(=O)N[C@@H](CCCCN)C(=O)N[C@@H](CCC(N)=O)C(=O)N[C@@H](CCCNC(=N)N)C(=O)N[C@H](C(=O)N[C@@H](CCCCN)C(=O)N[C@@H](CC(N)=O)C(=O)N[C@@H](CCCCN)C(N)=O)C(C)C)C(C)C)C(C)C)[C@@H](C)O`, the EC50 in assay [1] worked out at 4.1 nM. For the same compound, in assay [2], the maximum response (Emax) worked out at 90.5%. Moreover, in assay [3], the IC50 worked out at 6.6 nM.

On to `CC[C@H](C)[C@H](NC(=O)CNC(=O)[C@H](CC(=O)O)NC(=O)[C@H](CO)NC(=O)[C@@H](N)Cc1cnc[nH]1)C(=O)N[C@@H](C)C(=O)N[C@H](C(=O)N[C@@H](CC(=O)O)C(=O)N[C@@H](CO)C(=O)N[C@@H](Cc1ccc(O)cc1)C(=O)N[C@@H](CO)C(=O)N[C@@H](CCCNC(=N)N)C(=O)N[C@@H](Cc1ccc(O)cc1)C(=O)N[C@@H](CCCNC(=N)N)C(=O)N[C@@H](CCCCN)C(=O)N[C@@H](CCC(N)=O)C(=O)N[C@@H](CCSC)C(=O)N[C@@H](C)C(=O)N[C@H](C(=O)N[C@@H](CCCCN)C(=O)N[C@@H](CCCCN)C(=O)N[C@@H](Cc1ccc(O)cc1)C(=O)N[C@@H](CC(C)C)C(=O)N[C@@H](C)C(=O)N[C@@H](C)C(=O)N[C@H](C(=O)N[C@@H](CC(C)C)C(N)=O)C(C)C)C(C)C)[C@@H](C)O`, for which the concentration for a half-maximal effect (EC50) in assay [1] stood at 462 nM. Also, the maximum response (Emax) in assay [2] turned out to be 65.3%. Besides, the IC50 in assay [3] worked out at 1330 nM.

For `CC[C@H](C)[C@@H](C(=O)N[C@@H](Cc1ccccc1)C(=O)N[C@H](C(=O)N[C@@H](CC(=O)O)C(=O)N[C@@H](CO)C(=O)N[C@@H](Cc1ccc(O)cc1)C(=O)N[C@@H](CO)C(=O)N[C@@H](CCCNC(=N)N)C(=O)N[C@@H](Cc1ccc(O)cc1)C(=O)N[C@@H](CCCNC(=N)N)C(=O)N[C@@H](CCCCN)C(=O)N[C@@H](CCC(N)=O)C(=O)N[C@@H](CCSC)C(=O)N[C@@H](C)C(=O)N[C@H](C(=O)N[C@@H](CCCCN)C(=O)N[C@@H](CCCCN)C(=O)N[C@@H](Cc1ccc(O)cc1)C(=O)N[C@@H](CC(C)C)C(=O)N[C@@H](C)C(=O)N[C@@H](C)C(=O)N[C@H](C(=O)N[C@@H](CC(C)C)C(N)=O)C(C)C)C(C)C)[C@@H](C)O)N(C)C(=O)CNC(=O)[C@H](CC(=O)O)NC(=O)[C@H](CO)NC(=O)[C@@H](N)Cc1cnc[nH]1`, the EC50 in assay [1] amounted to 1810 nM. The Emax in assay [2] turned out to be 34.5%. Moreover, in assay [3], the IC50 came to 1770 nM.

For `CC[C@H](C)[C@H](NC(=O)CNC(=O)[C@H](CC(=O)O)NC(=O)[C@H](CO)NC(=O)[C@@H](N)Cc1cnc[nH]1)C(=O)N[C@@H](Cc1ccccc1)C(=O)N(C)[C@H](C(=O)N[C@@H](CC(=O)O)C(=O)N[C@@H](CO)C(=O)N[C@@H](Cc1ccc(O)cc1)C(=O)N[C@@H](CO)C(=O)N[C@@H](CCCNC(=N)N)C(=O)N[C@@H](Cc1ccc(O)cc1)C(=O)N[C@@H](CCCNC(=N)N)C(=O)N[C@@H](CCCCN)C(=O)N[C@@H](CCC(N)=O)C(=O)N[C@@H](CCSC)C(=O)N[C@@H](C)C(=O)N[C@H](C(=O)N[C@@H](CCCCN)C(=O)N[C@@H](CCCCN)C(=O)N[C@@H](Cc1ccc(O)cc1)C(=O)N[C@@H](CC(C)C)C(=O)N[C@@H](C)C(=O)N[C@@H](C)C(=O)N[C@H](C(=O)N[C@@H](CC(C)C)C(=O)NCC(=O)N[C@@H](CCCCN)C(=O)N[C@@H](CCCNC(=N)N)C(=O)N[C@@H](Cc1ccc(O)cc1)C(=O)N[C@@H](CCCCN)C(=O)N[C@@H](CCC(N)=O)C(=O)N[C@@H](CCCNC(=N)N)C(=O)N[C@H](C(=O)N[C@@H](CCCCN)C(=O)N[C@@H](CC(N)=O)C(=O)N[C@@H](CCCCN)C(N)=O)C(C)C)C(C)C)C(C)C)[C@@H](C)O`, the EC50 in assay [1] stood at 1010 nM. For the same compound, the Emax in assay [2] is 40%. In addition, the IC50 in assay [3] is 1010 nM.

Take `CC[C@H](C)[C@H](NC(=O)CNC(=O)[C@H](C)NC(=O)[C@H](CO)NC(=O)[C@@H](N)Cc1cnc[nH]1)C(=O)N[C@@H](Cc1ccccc1)C(=O)N[C@H](C(=O)N[C@@H](CC(=O)O)C(=O)N[C@@H](CO)C(=O)N[C@@H](Cc1ccc(O)cc1)C(=O)N[C@@H](CO)C(=O)N[C@@H](CCCNC(=N)N)C(=O)N[C@@H](Cc1ccc(O)cc1)C(=O)N[C@@H](CCCNC(=N)N)C(=O)N[C@@H](CCCCN)C(=O)N[C@@H](CCC(N)=O)C(=O)N[C@@H](CCSC)C(=O)N[C@@H](C)C(=O)N[C@H](C(=O)N[C@@H](CCCCN)C(=O)N[C@@H](CCCCN)C(=O)N[C@@H](Cc1ccc(O)cc1)C(=O)N[C@@H](CC(C)C)C(=O)N[C@@H](C)C(=O)N[C@@H](C)C(=O)N[C@H](C(=O)N[C@@H](CC(C)C)C(=O)NCC(=O)N[C@@H](CCCCN)C(=O)N[C@@H](CCCNC(=N)N)C(=O)N[C@@H](Cc1ccc(O)cc1)C(=O)N[C@@H](CCCCN)C(=O)N[C@@H](CCC(N)=O)C(=O)N[C@@H](CCCNC(=N)N)C(=O)N[C@H](C(=O)N[C@@H](CCCCN)C(=O)N[C@@H](CC(N)=O)C(=O)N[C@@H](CCCCN)C(N)=O)C(C)C)C(C)C)C(C)C)[C@@H](C)O` (H-HSAGIFTDSYSRYRKQMAVKKYLAAVLGKRYKQRVKNK-NH2): in assay [1], the EC50 was 10000 nM. In assay [2], the Emax came out at 64.1%. Further, the IC50 in assay [3] turned out to be 97.2 nM.

Turning to `CSCC[C@H](NC(=O)[C@H](CCC(N)=O)NC(=O)[C@H](CCCCN)NC(=O)[C@H](CCCNC(=N)N)NC(=O)[C@H](Cc1ccc(O)cc1)NC(=O)[C@H](CCCNC(=N)N)NC(=O)[C@H](CO)NC(=O)[C@H](Cc1ccc(O)cc1)NC(=O)[C@H](CO)NC(=O)[C@H](CC(=O)O)NC(=O)[C@@H](NC(=O)[C@H](Cc1ccccc1)NC(=O)[C@H](CC(C)C)N1CC[C@H](NC(=O)[C@H](CC(=O)O)NC(=O)[C@H](CO)NC(=O)[C@@H](N)Cc2cnc[nH]2)C1=O)[C@@H](C)O)C(=O)N[C@@H](C)C(=O)N[C@H](C(=O)N[C@@H](CCCCN)C(=O)N[C@@H](CCCCN)C(=O)N[C@@H](Cc1ccc(O)cc1)C(=O)N[C@@H](CC(C)C)C(=O)N[C@@H](C)C(=O)N[C@@H](C)C(=O)N[C@H](C(=O)N[C@@H](CC(C)C)C(N)=O)C(C)C)C(C)C`, in assay [1], the EC50 came out at 1030 nM. Also, in assay [2], the Emax came to 54.1%. The IC50 in assay [3] was 1980 nM.

Take `CC[C@H](C)[C@H](NC(=O)CNC(=O)[C@H](CC(=O)O)NC(=O)[C@H](CO)N(C)C(=O)[C@@H](N)Cc1cnc[nH]1)C(=O)N[C@@H](Cc1ccccc1)C(=O)N[C@H](C(=O)N[C@@H](CC(=O)O)C(=O)N[C@@H](CO)C(=O)N[C@@H](Cc1ccc(O)cc1)C(=O)N[C@@H](CO)C(=O)N[C@@H](CCCNC(=N)N)C(=O)N[C@@H](Cc1ccc(O)cc1)C(=O)N[C@@H](CCCNC(=N)N)C(=O)N[C@@H](CCCCN)C(=O)N[C@@H](CCC(N)=O)C(=O)N[C@@H](CCSC)C(=O)N[C@@H](C)C(=O)N[C@H](C(=O)N[C@@H](CCCCN)C(=O)N[C@@H](CCCCN)C(=O)N[C@@H](Cc1ccc(O)cc1)C(=O)N[C@@H](CC(C)C)C(=O)N[C@@H](C)C(=O)N[C@@H](C)C(=O)N[C@H](C(=O)N[C@@H](CC(C)C)C(=O)NCC(=O)N[C@@H](CCCCN)C(=O)N[C@@H](CCCNC(=N)N)C(=O)N[C@@H](Cc1ccc(O)cc1)C(=O)N[C@@H](CCCCN)C(=O)N[C@@H](CCC(N)=O)C(=O)N[C@@H](CCCNC(=N)N)C(=O)N[C@H](C(=O)N[C@@H](CCCCN)C(=O)N[C@@H](CC(N)=O)C(=O)N[C@@H](CCCCN)C(N)=O)C(C)C)C(C)C)C(C)C)[C@@H](C)O`: in assay [1], the EC50 came out at 110 nM. Moreover, the Emax in assay [2] was found to be 87.7%. Besides, the IC50 in assay [3] stood at 9.1 nM.
